From ChEMBL document CHEMBL1158182, “Antifungal activity of chalcones: a mechanistic study using various yeast strains” (Eur J Med Chem, 2008)

Experiments:
Type in all cases: functional
[1] = system: Ogataea angusta; assay: Antifungal activity against Hansenula polymorpha R3 with rgh3 genotype by agar dilution method
In short: (§1)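 H. polymorpha strains were tested by agar dilution on rich YPD agar at 37 °C. Compound stocks in 96% EtOH were mixed into the medium to give […]. Cells were suspended in water, serially diluted to 10^9, 10^7, 10^5 and 10^3 cells/ml, and applied to the agar with a metal replicator. MIC was read from growth.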

[2] = system: Ogataea angusta; assay: Antifungal activity against Hansenula polymorpha D22 with arg1/arg1 ade1/ADE1 leu2/leu2 URA3/ura3 CYS1/cys1 genotype by agar dilution method; in short: as §1
[3] = system: Saccharomyces cerevisiae; assay: Antifungal activity against diploid Saccharomyces cerevisiae PV-2 by agar dilution method
In short: (§2)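 MICs by agar dilution on rich YPD medium. Compounds were added from 96% EtOH stocks to give final agar concentrations of 20 to 50 (units as printed in the source). Cells were suspended in water, serially diluted to 10^9, 10^7, 10^5 and 10^3 cells/ml, and spotted onto agar with a metal replicator. Incubation was at 37 °C for H. polymorpha and 30 °C for S. cerevisiae.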

[4] = system: Ogataea angusta; assay: Antifungal activity against Hansenula polymorpha CRD2 with leu2 CDR2 genotype by agar dilution method; in short: as §1
[5] = system: Ogataea angusta; assay: Antifungal activity against Hansenula polymorpha CTA1 with leu2 cat1 genotype by agar dilution method; in short: as §2
[6] = system: Ogataea angusta; assay: Antifungal activity against Hansenula polymorpha MC1 with met2 cys1 genotype by agar dilution method; in short: as §1
[7] = system: Saccharomyces cerevisiae; assay: Antifungal activity against haploid Saccharomyces cerevisiae 2180 by agar dilution method
In short: (§3)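 S. cerevisiae and K. lactis strains were tested by agar dilution on rich YPD agar at 30 °C. Compound stocks in 96% EtOH were added to the medium to give […]. Cells were suspended in water, serially diluted to 10^9–10^3 cells/ml, and plated with a metal replicator. MIC was read from growth.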

[8] = system: Saccharomyces cerevisiae; assay: Antifungal activity against haploid Saccharomyces cerevisiae 1S by agar dilution method; in short: as §3
[9] = system: Kluyveromyces lactis; assay: Antifungal activity against Kluyveromyces lactis 1-6A with MATalpha uraA lys arg genotype by agar dilution method; in short: as §3
[10] = system: Kluyveromyces lactis; assay: Antifungal activity against Kluyveromyces lactis 2-18B with MATalpha metA1 ura3 leu2 genotype by agar dilution method; in short: as §3
[11] = system: Ogataea angusta; assay: Antifungal activity against Hansenula polymorpha M4 with met4 genotype by agar dilution method; in short: as §1
[12] = system: Ogataea angusta; assay: Antifungal activity against Hansenula polymorpha AU05 with ade3 ura3 genotype by agar dilution method; in short: as §1
[13] = system: Ogataea angusta; assay: Antifungal activity against Hansenula polymorpha 2a with arg1 leu2 ura3 cys1 genotype by agar dilution method; in short: as §1
[14] = system: Saccharomyces cerevisiae; assay: Antifungal activity against haploid Saccharomyces cerevisiae 1169 by agar dilution method; in short: as §3
[15] = system: Saccharomyces cerevisiae; assay: Antifungal activity against haploid Saccharomyces cerevisiae YSH1170 by agar dilution method; in short: as §3
[16] = system: Ogataea angusta; assay: Antifungal activity against Hansenula polymorpha CD3 with ade1 leu2 cds3 genotype by agar dilution method; in short: as §1
[17] = system: Saccharomyces cerevisiae; assay: Antifungal activity against haploid Saccharomyces cerevisiae FY4 by agar dilution method; in short: as §3
[18] = system: Saccharomyces cerevisiae; assay: Antifungal activity against diploid Saccharomyces cerevisiae PV-3 by agar dilution method; in short: as §2
[19] = system: Kluyveromyces lactis; assay: Antifungal activity against Kluyveromyces lactis 2-19B with MATalpha ura lys arg genotype by agar dilution method; in short: as §3
[20] = system: Ogataea angusta; assay: Antifungal activity against Hansenula polymorpha WT2 with ade1 met6 genotype by agar dilution method; in short: as §1
[21] = system: Ogataea angusta; assay: Antifungal activity against Hansenula polymorpha WT1 with ade1 ura3 genotype by agar dilution method; in short: as §1
[22] = system: Saccharomyces cerevisiae; assay: Antifungal activity against haploid Saccharomyces cerevisiae Sigma 1278b by agar dilution method; in short: as §3
[23] = system: Ogataea angusta; assay: Antifungal activity against Hansenula polymorpha CD2 with ade1 leu2 cds2 genotype by agar dilution method; in short: as §1
[24] = system: Saccharomyces cerevisiae; assay: Antifungal activity against haploid Saccharomyces cerevisiae D3C by agar dilution method; in short: as §2
[25] = system: Saccharomyces cerevisiae; assay: Antifungal activity against diploid Saccharomyces cerevisiae 29a by agar dilution method; in short: as §3
[26] = system: Ogataea angusta; assay: Antifungal activity against Hansenula polymorpha CD1 with ade1 leu2 cds1 genotype by agar dilution method; in short: as §1
[27] = system: Saccharomyces cerevisiae; assay: Antifungal activity against haploid Saccharomyces cerevisiae YSH1171 by agar dilution method; in short: as §3
[28] = system: Saccharomyces cerevisiae; assay: Antifungal activity against haploid Saccharomyces cerevisiae 10560-6B by agar dilution method; in short: as §3
[29] = system: Ogataea angusta; assay: Antifungal activity against Hansenula polymorpha AS1 with arg1 gsh2delta genotype by agar dilution method; in short: as §1
[30] = system: Ogataea angusta; assay: Antifungal activity against Hansenula polymorpha M2 with met2 genotype by agar dilution method; in short: as §1
[31] = system: Ogataea angusta; assay: Antifungal activity against Hansenula polymorpha 2b with arg1 ade1 leu2 genotype by agar dilution method; in short: as §1
[32] = system: Saccharomyces cerevisiae; assay: Antifungal activity against diploid Saccharomyces cerevisiae 1a by agar dilution method; in short: as §3
[33] = system: Ogataea angusta; assay: Antifungal activity against Hansenula polymorpha WA1 with ade1 leu2 gsh1 genotype by agar dilution method; in short: as §2

Measured: MIC

O=C(/C=C/c1cccc(O)c1)c1ccc(Cl)cc1
18 µg/mL: [3] | [17] | [27]
25 µg/mL: [5] | [11] | [12] | [21] | [25] | [30] | [31]
16 µg/mL: [7]
20 µg/mL: [8] | [14] | [24] | [32]
15 µg/mL: [15] | [18] | [22] | [28]
not listed: [33]
< 20 µg/mL: all other assays above

COc1ccc(/C=C/C(=O)c2ccccc2)cc1O
35 µg/mL: [15]
25 µg/mL: [9] | [10] | [19]
30 µg/mL: [6] | [13] | [33] | [29]
not listed: [3] | [5] | [18] | [24]
> 40 µg/mL: all other assays above

O=C(/C=C/c1ccc(O)cc1)c1ccc(Cl)cc1
40 µg/mL: [1] | [4]
30 µg/mL: [6] | [33] | [29]
35 µg/mL: [3] | [10] | [13] | [18] | [19] | [32]
not listed: [5] | [24]
> 40 µg/mL: all other assays above

COc1cccc(/C=C/C(=O)c2ccc(Cl)cc2)c1O
not listed: [3] | [5] | [18] | [24] | [33]
> 40 µg/mL: all other assays above
